Rows were chosen to be rich in hits. Some 1.7% of all compounds tested hit in one or more screens of this group.
CHRM5 agonist – agonists of human muscarinic M5 receptor (CHRM5); CHO-K1 hM5 cells, Fluo-8 calcium fluorescence; 0% DMSO wells, 100% maximal acetylcholine response; activation, % at 3 µM; hit rate 0.19% among 360,000;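 active = activation above the run's mean over test compounds plus 3 SD, cut at about 23% in these data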;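 also: signal is peak over basal fluorescence ratio across the kinetic read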
Target sequence (P08912 whole entry, looked up): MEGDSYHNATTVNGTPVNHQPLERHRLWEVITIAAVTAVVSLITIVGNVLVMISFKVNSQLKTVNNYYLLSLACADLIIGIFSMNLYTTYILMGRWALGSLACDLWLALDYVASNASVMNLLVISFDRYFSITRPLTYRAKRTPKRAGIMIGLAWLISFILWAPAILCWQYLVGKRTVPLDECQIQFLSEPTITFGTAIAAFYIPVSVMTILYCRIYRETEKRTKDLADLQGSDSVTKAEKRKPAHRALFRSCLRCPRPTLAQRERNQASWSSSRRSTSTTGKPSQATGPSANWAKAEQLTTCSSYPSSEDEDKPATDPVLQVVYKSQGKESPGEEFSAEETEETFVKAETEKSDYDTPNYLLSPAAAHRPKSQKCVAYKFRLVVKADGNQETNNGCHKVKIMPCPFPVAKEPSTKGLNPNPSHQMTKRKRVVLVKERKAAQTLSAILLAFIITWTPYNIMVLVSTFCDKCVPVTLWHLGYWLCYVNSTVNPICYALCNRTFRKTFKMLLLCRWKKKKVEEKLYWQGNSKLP
CHRM5 PAM – CHRM5 positive allosteric modulation; P08912; CHO-K1 hM5, Fluo-8 calcium, ACh EC20 PAM; 0% = ACh EC20, 100% = ACh EC100; activation, % at 3 µM; hit rate 0.3% among 360,000;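 active = activation above the run cutoff, the mean activation of all test compounds plus 3 SD, cut at about 18% in these data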
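System – CHO-K1 hM5 cells · Compound – 3 µM, single dose · Incubation – compound preincubation 140 s before EC20 acetylcholine addition · Technique – Fluo-8 calcium fluorescence · Measure – Max/basal fluorescence ratio as % of EC20–EC100 ACh window · Benchmarks – low control EC20 acetylcholine (0%), high control EC100 acetylcholine (100%) · Replication – singlicate, one well per test compound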
CHRM5 antagonist – blocks acetylcholine activation of human M5 receptor; inhibition, % at 3 µM; hit rate 0.59% among 360,000; CHO-hM5 cells, Fluo-8 calcium fluorescence, ACh EC80; P08912;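 active = inhibition above a per-plate cutoff, the mean of that plate's test compounds plus 3 SD, cut at about 27% in these data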;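 also: 0% = acetylcholine EC80 with DMSO and 100% = DMSO without agonist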
CHO-K1 Ca ag – counter-screen for M1 agonists: effect in parental CHO-K1 cells | Fluo-8 calcium fluorescence; scaled to maximal ATP response, vehicle zero | activation, % at 3 µM | hit rate 0.48% among 360,000; in the data active = activation above about 15%;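 also: untransfected CHO-K1 host cells lacking M1 receptor as counterscreen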
CHO-K1 Ca antag – nonselective inhibitor or artifact in parental CHO-K1 cells; ATP-induced calcium, Fluo-8 fluorescence; inhibition, % at 3 µM; hit rate 0.6% among 360,000; AID 602250;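 active = inhibition above a per-plate cutoff, the plate's mean sample inhibition plus 3 SD, cut at about 24% in these data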;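 also: 0% = DMSO plus EC80 ATP and 100% = DMSO alone without ATP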
CHO-K1 Ca PAM – counter-screen for M1 PAMs: effect in parental CHO-K1 cells | ATP EC20, Fluo-8 calcium fluorescence; 0% at ATP EC20, 100% at ATP max | activation, % at 3 µM | hit rate 0.02% among 360,000;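 active = activation above the run cutoff, the mean activation of all test compounds plus 3 SD, cut at about 40% in these data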;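 also: peak over basal fluorescence ratio in a 140 s read after ATP addition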
An asterisk follows results filed as active.

SMILES | CHRM5 agonist | CHRM5 PAM | CHRM5 antagonist | CHO-K1 Ca ag | CHO-K1 Ca antag | CHO-K1 Ca PAM
Cc1nc2ccccc2c(=O)n1-c1cc([N+](=O)[O-])cc([N+](=O)[O-])c1 | 0 | 8 | -4 | 2 | -8 | -2
CC(C)(C)C(=O)OC[N+](C)(C)CCOC(=O)C(O)(c1ccccc1)C1CCCC1 (configuration not stated) | -14 | -34 | 99* | 1 | -16 | 24
CN1/C(=C\C=C2C(=O)NC(=S)NC2=O)C(C)(C)c2ccccc21 | 104* | -24 | 22 | 54* | 22 | -9
Cc1ccc(C(=O)c2cc(Br)ccc2N)cc1 | -6 | 1 | -1 | 0 | -20 | 16
CC1(C)CN=C(Nc2ccc(F)c(F)c2)S1 | 18 | -6 | 0 | 23* | -12 | 21
COc1nc2ccccc2nc1N1CC1 | 2 | -13 | 18 | 0 | 7 | 2
CC(C)NC(C)Cc1ccc(I)cc1 (configuration not stated) | -1 | -4 | 5 | 0 | 11 | -5
O=C(O)Cn1cc(C(=O)c2ccccc2)c2ccccc21 | -1 | -1 | 3 | 0 | -20 | 10
C[C@]12CCC3C(CC[C@H]4C[C@@H](O)CC[C@]34C)C1CC[C@@H]2N (some centres not stated) | -1 | 2 | 14 | 19* | 11 | 25
CN1[C@@H]2CC[C@H]1CC(OC1c3ccccc3CCc3ccccc31)C2 (some centres not stated) | -1 | -19 | 99* | 2 | 8 | -6
CCN(CC)CCCOC(=O)C(OC(C)C)(c1ccccc1)c1ccccc1 | -4 | -22 | 98* | 4 | -5 | 18
C#CC[N+]1(C)[C@@H]2CC(OC(=O)C(CO)c3ccccc3)C[C@H]1C(O)C2 (some centres not stated) | -9 | -22 | 98* | 0 | 9 | -16
O=C1C2CCN(CC2)[C@@H]1Cc1ccc2ccccc2c1O | -6 | -17 | 30* | 1 | 6 | 7
Nc1c(C(=O)NCCN2CCOCC2)c2nc3ccccc3nc2n1Cc1ccccc1 | -1 | 0 | 8 | 16* | -2 | 23
C[N+]1(C)C2CCC1CC(OC(=O)c1ccccc1)C2 (configuration not stated) | -18 | -22 | 6 | 0 | 8 | -15
CC1(C)CSC(Nc2ccc(F)c(Cl)c2)=N1 | -13 | -2 | 2 | 2 | 1 | 1
OC1(c2cccnc2)CC2CCC(C1)N2Cc1nnnn1Cc1ccccc1 (configuration not stated) | -3 | 7 | 2 | 0 | -3 | 4
COc1ccc(CN2C(=O)NC(=O)/C(=C/c3cc(OC)c(OC)c(OC)c3)C2=O)cc1 | 4 | 0 | 7 | 1 | 15 | -17
Cc1ccc(CN2CCN(Cc3ccccc3F)CC2)cc1 | -6 | 26* | -10 | 2 | -28 | 25
Cc1nc2ccc(Br)cc2c(=O)n1-c1ccc([N+](=O)[O-])c(C(F)(F)F)c1 | 11 | -27 | 32* | 13 | 19 | -11
CC(C)C[C@H]1COc2cccc(N3CCN(C)CC3)c2S(=O)(=O)N1 | -7 | -14 | -6 | 0 | 0 | -16
CCC(C)NC(=O)c1c(N)n(CC2CCCO2)c2nc3ccccc3nc12 (configuration not stated) | -7 | 0 | -3 | 1 | -3 | 17
Nc1c(C(=O)NCCc2ccccc2)c2nc3ccccc3nc2n1CCN1CCOCC1 | 4 | -1 | -1 | 2 | 5 | 12
Fc1cccc(CNCCc2c[nH]c3ccccc23)c1 | -1 | -6 | 12 | 0 | 3 | -2
O=C1NC(=O)N(c2ccc3c(c2)OCO3)C(=O)/C1=C\c1ccc(N2CCCCC2)o1 | 6 | -3 | 1 | 3 | 25* | -9
SMILES | CHRM5 agonist | CHRM5 PAM | CHRM5 antagonist | CHO-K1 Ca ag | CHO-K1 Ca antag | CHO-K1 Ca PAM
COC(=O)C1=C(c2ccccc2)C[C@@H]2CC[C@H]1N2C(=O)NCc1ccc(F)cc1 | -11 | -19 | 12 | -1 | -7 | 5
COc1ccc(CN2C(=O)NC(=O)/C(=C/c3ccoc3)C2=O)cc1 | 29* | -4 | 2 | 5 | 4 | -25
CC(Oc1ccc(-c2ccccc2)cc1)C(=O)O (configuration not stated) | -8 | 18* | -4 | 1 | -23 | 21
O=[N+]([O-])c1ccc(N2CCCNCC2)c2ncccc12 | -19 | -32 | 29* | 1 | -7 | 13
CN1CN(c2ccccc2)C2(CCN(CCCSc3ccccc3NC(=O)/C=C/c3ccccc3)CC2)C1=O | 68* | -46 | 37* | 62* | 35* | -26
C=CCn1c(O)c(C(CC)=Nc2cccc(C(=O)O)c2)c(=O)[nH]c1=O | -1 | -7 | 2 | 0 | -9 | 1
Nc1ncn[nH]1 | 0 | 8 | -1 | 1 | -16 | 14
O=c1[nH]c(O)c(C=Nc2ccc(F)c(Cl)c2)c(=O)[nH]1 | -4 | -4 | 0 | 0 | -10 | 8
Fc1ccc(C(OCCN2CCCC2)c2ccc(Br)cc2)cc1 (configuration not stated) | -5 | -18 | 38* | 2 | -4 | 8
Cc1ccccc1C(O)(Cc1ccccc1)C1CN2CCC1CC2 (configuration not stated) | -13 | -30 | 92* | 1 | -9 | 20
Nc1ccc2ccc3cccc[n+]3c2c1 | 27* | -3 | -3 | 32* | -9 | 20
NC(Cc1ccccc1)Cc1ccccc1 | -2 | 4 | 12 | 3 | -15 | -8
CC(C)(Cl)[N+](=O)[O-] | 3 | -1 | -2 | 2 | -32 | 24
CC(=O)c1ccc(NC2=NCCCS2)cc1 | -5 | -8 | 31* | 0 | 8 | -20
CC1CCN(C(=O)C(C)Cl)CC1 (configuration not stated) | -2 | 3 | -3 | 16* | 9 | 11
CCOc1ccc(-n2c(-c3ccoc3)nc3ccccc3c2=O)cc1 | -3 | -2 | 1 | 2 | -10 | 15
O=C(c1ccc(Cl)cc1)C1CCCN(Cc2cccc3cnccc23)C1 (configuration not stated) | -16 | -36 | 48* | 8 | -8 | 16
CCOP(=O)(OCC)C1(C(=O)O)CCCC1 | 4 | -14 | 15 | 5 | -7 | 15
CN(C)[C@@H]1C(=O)C(C(N)=O)=C(O)[C@@]2(O)C(=O)C3=C(O)c4c(O)ccc(Cl)c4[C@@](C)(O)C3C[C@@H]12 (some centres not stated) | 2 | 0 | -1 | 1 | -5 | 4
CC12CN3CC(C)(CN(C1)C3c1ccco1)C2=O (configuration not stated) | -3 | 1 | 1 | 1 | -6 | 20
Nc1ccc2nonc2c1[N+](=O)[O-] | 4 | -2 | 6 | 17* | -6 | 19
C=CCn1c(C)c(C=C2C(=O)NC(=O)NC2=O)c2ccccc21 | 3 | 11 | -1 | -1 | 17 | -12
O=C1NC(=O)C(CCc2ccncc2)(CCc2ccncc2)C(=O)N1CCc1ccccc1 | -4 | -4 | 8 | 17* | 10 | 7

Screening data from PubChem.
